Results gathered from unrelated publications.
Target: 5-hydroxytryptamine receptor 2A (HTR2A, Homo sapiens, UniProt P28223)
Observed: ligand displacement

SMILES	technique	tested at	inhibition
C#CCOCCOCCOc1ccc2c3c1C1CCCC1N3CCNC2 (racemic)	radioligand	10 µM	~70%
CCN(CC)c1ccc(C2Nc3ccc(C(=O)c4ccccc4)cc3NC3=C2C(=O)CC(C)(C)C3)cc1 (stereo not shown)	radioligand	10 µM	-10%
O=C(c1ccc(Cl)cc1)N(Cc1ccccc1)C1CCCCC1	radioligand	10 µM	14.5%
CN1CCN(CCCOc2ccc(=O)n(-c3ccc(Cl)c(Cl)c3)n2)CC1	–	1 µM	34.9%
O=C1N=C(N2CCCCN2)S/C1=C\c1ccc(F)cc1O	radioligand	10 µM	17%
COc1ccc(-n2nc(OCCCN3CCCCC3)ccc2=O)cc1	–	1 µM	49.4%
N#Cc1cc(Cn2c(N3CCCC3)nc3ccccc32)ccc1F	–	10 µM	5.32%
Oc1cccc(Nc2nc(-c3ccc(F)cc3F)cs2)c1	radioligand	10 µM	67%
CCCNc1nc2ccccc2n1Cc1ccc(Cl)cc1	–	10 µM	59.8%
COc1cc2c3c(c1OC)-c1cc4c(cc1CC3N(C)CC2c1ccccc1)OCO4 (stereo not shown)	radioligand	10 µM	< 50%
